HSF1 activator: increases HSF-1 driven luciferase reporter signal; NIH3T3-HGL HSF-1 luciferase reporter, MG132, 8 h; 100% = twice DMSO control signal; activation, % at 9 µM; 300,000 tested, 1.7% active;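 active = mean replicate activation of at least 50% with a set share of replicates each reaching 50%; inconclusive = only one of those two conditions met; inactive = mean below 50% and too few replicates reaching it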;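 also: 0% = median of the neutral control wells and 100% = twice that signal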
T cruzi repl: T. cruzi replication inhibition; 300,000 tested, 1.4% active; inhibition, % (no concentration beside the values); T. cruzi beta-gal in NIH3T3, luminescence, 90 h; AID 1885;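 active = mean inhibition across valid replicates above about 55%, limit read from the data; inconclusive = mean below that limit but half or more replicates reach it; inactive = mean below it, under half of replicates reach it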;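 also: signal also drops with host cell toxicity which is not excluded here; 0% = plate median of DMSO wells and 100% = zero luminescence signal; higher percent means less beta-gal luminescence so fewer parasites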
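System: mouse NIH/3T3 fibroblasts infected with β-gal-expressing T. cruzi Tulahuen C4 / Input: NIH/3T3 cells, 5,000 per well / Buffer or medium: Low-serum DMEM with 2% FBS / Probe or stimulus: 5000 reporter trypomastigotes per well / Schedule: ≥90 h infection period, 3 h prior cell attachment / Measured by: GalScreen luminescence, 60 min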
697 NFkB inh: lowers PMA/ionomycin-induced NF-kB signal in 697 B cells | 697 B-cell NF-kB luciferase reporter, 16 h | inhibition, % at 4 µM | 330,000 tested, 0.33% active; in the data active = inhibition above about 35%
Jurkat NFkB inh: lowers PMA/ionomycin-induced NF-kB signal in Jurkat cells | PMA/ionomycin-induced NF-kB luciferase reporter, luminescence | inhibition, % at 4 µM | 330,000 tested, 0.53% active | AID 435003; in the data active = inhibition above about 50%
GPR7 antagonist: antagonists of human GPR7 (neuropeptides B/W receptor 1); AID 1861; inhibition, % at 4.4 µM; 290,000 tested, 1.1% active; GPR7-expressing cells, fluorescence antagonist assay; P48145; in the data active = inhibition above about 16%, passing the limit was not always enough;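 also: cells stimulated with the agonist NPW; 0% = agonist with vehicle and 100% = vehicle without agonist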
Target sequence (P48145 whole entry, looked up): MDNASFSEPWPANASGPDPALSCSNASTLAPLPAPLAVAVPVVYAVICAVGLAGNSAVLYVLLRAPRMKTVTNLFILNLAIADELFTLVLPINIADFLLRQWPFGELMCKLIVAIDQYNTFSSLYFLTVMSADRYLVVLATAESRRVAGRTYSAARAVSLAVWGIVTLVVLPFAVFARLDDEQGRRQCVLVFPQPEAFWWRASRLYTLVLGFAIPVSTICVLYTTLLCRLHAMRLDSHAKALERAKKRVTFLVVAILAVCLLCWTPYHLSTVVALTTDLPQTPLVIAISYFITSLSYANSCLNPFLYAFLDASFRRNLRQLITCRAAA
HSF1 inh: HSF1 inhibition | NIH3T3-HGL HSE-luciferase, MG132-induced, luminescence 8 h; stronger effect = lower value | activity change, negative = inhibition, % at 7.5 µM (by protocol) | AID 2098 | 300,000 tested, 0.77% active;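 active = more than half of replicate wells show activity change below -50%, luminescence cut by over half; inconclusive = some wells, but at most half, below -50%; inactive = no replicate well below -50%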;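 also: luciferase reports HSF-1 transcriptional activity via heat shock element; 0% = median of DMSO wells and -100% = zero luminescence signal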
697 NFkB conf: lowers PMA/ionomycin-induced NF-kB signal in 697 B cells; shares compounds with 697 NFkB inh; 697 B-cell NF-kB luciferase, 16 h; inhibition, % at 4 µM; 2,000 tested, 35% active; in the data active = inhibition mostly above about 28%, no sharp cut-off; inactive = mostly below about 22%
Starred values were filed as active, the others as inactive; ? = inconclusive; / = no result shown. Shown are actives, neighbours in structure and some others; about 4.8% of the full set was active somewhere.

SMILES | HSF1 activator | T cruzi repl | 697 NFkB inh | Jurkat NFkB inh | GPR7 antagonist | HSF1 inh | 697 NFkB conf
CCOC(=O)[C@H]1[C@H]2COc3cc(OC)ccc3[C@@H]2N2C(=O)c3cc(F)ccc3NC(=O)[C@@]12C | / | / | 8 | 4 | / | / | /
CN(C)c1ccc(C(=O)c2ccc(N(C)C)c3ccccc23)cc1 | -1 | 47 | -386 | 42 | 7 | -14 | -215
CC(=O)C1=NN(c2ccccc2)C(c2cccs2)N1c1ccc(N(C)C)cc1 (stereo not given) | 14 | 55* | 69* | 41 | 1 | -5 | 38*
Nc1nonc1N/N=C\c1ccccc1 | 5 | 22 | 20 | 8 | -8 | 0 | /
COc1cc(C(=O)NCc2nnc(SCC(=O)N3CCC(C)CC3)o2)cc(OC)c1OC | 4 | -7 | 21 | 5 | 3 | -1 | /
O=C(Oc1cccc(/C=N/Nc2nc(N3CCOCC3)nc(N3CCOCC3)n2)c1)c1ccco1 | 6 | 15 | 44* | -6 | -17 | -10 | 25*
CC(=O)c1c(-c2ccccc2)c2cc(Cl)ccc2[nH]c1=O | 19 | 3 | 36* | -1 | -4 | 1 | -6
CC1CCc2nc(NC(=O)C3COc4ccccc4O3)sc2C1 (stereo not given) | -75 | 17 | -300 | -89 | -3 | -71* | -334
COCCCNc1c2c(nc3nnnn13)CCCC2 | 1 | -8 | 3 | -10 | 1 | -5 | /
O=c1cc(NCCO)c2ccccc2o1 | 6 | -2 | 15 | 12 | 16 | 0 | /
COc1ccc(Cl)cc1NC(=O)c1cc(-c2cc(C)ccc2O)n[nH]1 | 34 | -12 | 17 | -11 | -1 | 18 | /
CC(C)=CCc1c(O)c(CC=C(C)C)c2c(c1O)-c1cc(O)c(O)cc1CC2 | -28 | 36 | -13 | 23 | / | -17 | /
COc1ccc(N2CCN(C(=O)CSc3nnc(NC(=O)C4CCC4)s3)CC2)cc1 | 20 | -14 | -3 | -4 | -9 | 1 | /
O=C(O)c1ccc(Nc2nc(-c3cccnc3)nc3ccccc23)cc1 | 3 | 1 | 14 | 22 | -25 | 2 | /
CC(C)(C)c1ccc(-c2noc(CCC(N)=O)n2)cc1 | -37 | 3 | 93* | 19 | -11 | -29 | 94*
Fc1ccccc1-c1nc(-c2ccccc2)no1 | ? | -16 | -272 | -120 | -9 | 26 | -227
CCc1ccccc1N(CC(=O)NC1CCCCC1)C(=O)CCCC(=O)Nc1ccccn1 | 18 | 9 | 6 | -3 | 7 | 7 | /
CCOC(=O)c1c(C)[nH]c(N=Nc2ccc(C)cc2)c1C | ? | 32 | -263 | -140 | -16 | 36 | -119
CC(=O)Nc1cc(C(=O)N2CCCC2)ccc1Sc1ccc(C)cc1 | -12 | -5 | 38* | 0 | -21 | -10 | 15
Cc1cc2sc(NC(=O)c3ccco3)nc2cc1Cl | 66* | -2 | -360 | -127 | 10 | 37 | -284
Nc1c(-c2cccs2)cnc2c(-c3ccc(F)cc3)cnn12 | ? | 6 | -319 | -147 | 4 | 15 | -358
COc1ccccc1CN1CCNC(=O)C1CC(=O)N(C)Cc1ccon1 (stereo not given) | 9 | -3 | 3 | 5 | -11 | -4 | /
CCOC(=O)C(=O)Nc1ccc(F)cc1 | -6 | -15 | -5 | -9 | -3 | 5 | /
CC[C@@H](C)[C@H](CN[C@H](CNC)[C@@H](C)O)NCCc1ccc(OC)cc1 | -5 | -8 | 14 | 9 | 4 | -2 | /
O=C(Nc1ccc2[nH]c(=S)sc2c1)Nc1ccccc1F | -7 | -17 | -296 | -122 | 9 | -3 | -212
SMILES | HSF1 activator | T cruzi repl | 697 NFkB inh | Jurkat NFkB inh | GPR7 antagonist | HSF1 inh | 697 NFkB conf
S=C(NCC1CCCO1)Nc1ccccc1 (stereo not given) | 8 | -9 | -6 | -8 | 0 | -9 | /
Cn1c(=O)cc(OCCCC(=O)NCc2ccccn2)c2ccccc21 | 10 | -1 | 36* | 4 | -2 | -2 | 31*
O=C(NCc1ccccc1)c1cc[n+]([O-])cc1 | -7 | -4 | 4 | 1 | -3 | -1 | /
CCCn1cc(CN2CCC(n3nccc3NC(=O)C(OC)c3ccccc3)CC2)c(C)n1 (stereo not given) | -1 | 10 | 5 | -9 | -16 | -1 | /
CCCC[n+]1ccn(-c2nc3ccccc3nc2[N-]S(=O)(=O)c2ccc(Br)cc2)c1 | 9 | 3 | 37* | 10 | -13 | -2 | 16
CCn1c(=O)cc(SCC(=O)N2CCOCC2)c2ccccc21 | 11 | 7 | 42* | 3 | -20 | 3 | 45*
Cc1cc(C)c(S(=O)(=O)N2CCCC(C(=O)NCc3ccccn3)C2)c(C)c1 (stereo not given) | 4 | 4 | 8 | 3 | 11 | 3 | /
N=c1ccn2c(n1)O[C@H]1[C@H](O)[C@@H](CO)O[C@H]12 | 5 | 17 | 52* | 38 | -9 | 0 | 45*
CC(=O)c1cccc(S(=O)(=O)Nc2cc(C(F)(F)F)ccc2N2CCOCC2)c1 | / | / | 39* | 11 | / | / | 32*
CCOCCCNC(=S)N1CCC(C(=O)c2ccc3c(c2)OCCO3)CC1 | 22 | 8 | 101* | -7 | 5 | 8 | 19
O=c1oc2cc(Oc3ccc(C(F)(F)F)cc3[N+](=O)[O-])ccc2c2c1CCCC2 | -6 | 40 | 14 | 7 | 0 | 4 | /
CC1=Nc2nc(N3CCCCCC3)c(C#N)c3c4c(nc(c23)N1)N(c1ccc2ccccc2c1)C(=O)C4 | -14 | 29 | 4 | 0 | / | -2 | /
CN(C)C(=O)CCc1nc(-c2ccc(C(C)(C)C)cc2)no1 | 28 | -8 | 81* | -67 | -7 | 5 | 77*
CCc1ccc2[nH]c3nc(N/N=C/c4cccc(O)c4)nnc3c2c1 | 17 | 0 | 60* | 22 | -5 | -2 | 76*
COc1ccc(-c2noc(CCCC(=O)Nc3ccc(C(N)=O)cc3)n2)cc1 | -46 | -3 | 78* | 10 | -2 | -38 | 45*
O=C(c1cc2nc(-c3ccccc3)cc(-c3ccccc3)n2n1)N1CCN(C(=O)c2ccco2)CC1 | -3 | 29 | 42* | 18 | -2 | -12 | 36*
CC(=O)Nc1nc(-c2ccc(Cl)cc2)nc(C)c1C(C)=O | 12 | -8 | -32 | -41 | -15 | -2 | /
Cn1c(=O)cc(OCCCC(=O)NC2CCCC2)c2ccccc21 | 56* | 5 | 69* | 4 | -9 | 23 | 46*
